Activity calls are given as the source filed them.
Experiments:
Format in all cases: functional, cell-based
SF-295 = test: Cytotoxicity against human SF295 cells at 5 ug/ml after 72 hrs by MTT assay
Procedure, shortened: (§1)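 Cells kept in log-phase growth in RPMI-1640 with 2 mM glutamine, 10% fetal calf serum, streptomycin and 100 U/ml penicillin at 37 °C, 5% CO₂. Single concentration of 5 µg/ml applied for 72 h. Growth read by MTT, reported as percent growth inhibition relative to untreated cells. Data from three to four experiments.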

HL-60 = test: Cytotoxicity against human HL60 cells at 5 ug/ml after 72 hrs by MTT assay; procedure, shortened: as §1
MDA-MB-435 = test: Cytotoxicity against human MDA-MB-435 cells at 5 ug/ml after 72 hrs by MTT assay; procedure, shortened: as §1
HCT-8 = test: Cytotoxicity against human HCT8 cells at 5 ug/ml after 72 hrs by MTT assay; procedure, shortened: as §1

Measured: Activity

CCCCCCCCC(N)C(=O)OC (stereo not drawn)
active: all assays above

CCCCCCCCCCC(N)C(=O)OC (stereo not drawn)
active: all assays above
